# Results reported in ChEMBL document CHEMBL1137992, “Long hydrocarbon chain keto diols and diacids that favorably alter lipid disorders in vivo” (J Med Chem, 2004).
# Experiments:
# Rattus norvegicus [1] = experiment: Percent increase in non-HDL-cholesterol in obese Zucker rats after 2 weeks of treatment at a dose of 0 mg/kg/day; format: functional
# Summary of the method: (§1)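 Female Zucker fatty rats [Crl:(Zuc)-faBR], 10–12 weeks, 400–500 g, acclimated 7 days on chow. Compound or vehicle (20% EtOH/80% PEG-200) given by daily oral gavage for 2 weeks, 0–100 mg/kg/day. After a 6 h fast, blood was taken before dosing, at 1 wk and at 2 wk. Serum lipids, NEFA and insulin (ELISA) were measured; glucose by glucometer. HDL/non-HDL-C came from Superose 6 gel-filtration profiles. Values are % change from pretreatment, mean ± SEM.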
# Rattus norvegicus [2] = experiment: Amount of HDL-cholesterol in obese Zucker rats at pre-treatment at a dose of 10 mg/kg/day; format: functional
# Summary of the method: (§2)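 Female Zucker fatty rats [Crl:(Zuc)-faBR], 10–12 weeks old (400–500 g), dosed once daily by oral gavage in 20% EtOH/80% PEG-200 (dose volume 0.25% of body weight). Rats were fasted 6 h and bled before dosing and at day 7 (orbital plexus), and at day 14 (cardiac puncture). Serum cholesterol fractions came from Superose 6 gel-filtration lipoprotein profiles (% peak area × serum total cholesterol). Values are mean ± SEM.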
# Rattus norvegicus [3] = experiment: Amount of triglycerides in obese Zucker rats after 2 weeks of treatment at a dose of 3 mg/kg/day; format: functional
# Summary of the method: (§3)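 Female Zucker fatty rats [Crl:(Zuc)-faBR], 10–12 weeks old (400–500 g), dosed once daily by oral gavage in 20% EtOH/80% PEG-200 for up to 14 days. After a 6-h fast, serum was taken pre-dose, at day 7 (orbital venous plexus, O2/CO2 anaesthesia) and at day 14 (cardiac puncture), stored at −80 °C, and assayed on a Hitachi 912 automatic analyzer. Mean ± SEM.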
# Rattus norvegicus [4] = experiment: Amount of insulin in obese Zucker rats at pre-treatment at a dose of 10 mg/kg/day; format: functional
# Summary of the method: (§4)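 Female obese Zucker rats [Crl:(Zuc)-faBR], 400–500 g, given daily oral gavage in 20% EtOH/80% PEG-200 for up to 14 days. After a 6-h fast, serum was collected pretreatment and at day 7 (orbital bleed) and day 14 (cardiac puncture) and stored at -80 °C. Insulin was measured by ELISA. Values are mean ± SEM.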
# Rattus norvegicus [5] = experiment: Percent increase in HDL-cholesterol in obese Zucker rats after 2 weeks of treatment at a dose of 10 mg/kg/day; format: functional; summary of the method: as §1
# Rattus norvegicus [6] = experiment: Amount of triglycerides in obese Zucker rats at pre-treatment at a dose of 30 mg/kg/day; format: functional; summary of the method: as §3
# Rattus norvegicus [7] = experiment: Amount of glucose in obese Zucker rats after 1 week of treatment at a dose of 30 mg/kg/day; format: functional
# Summary of the method: (§5)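 Female Zucker fatty rats [Crl:(Zuc)-faBR], 10–12 weeks old (400–500 g), gavaged daily with vehicle (20% EtOH/80% PEG-200, 0.25% of body weight) or compound. After a 6-h fast, blood glucose was read by glucometer from tail-prick blood of unanesthetized rats before dosing and after 1 and 2 weeks. Values are mean ± SEM.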
# Rattus norvegicus [8] = experiment: Amount of nonesterified fatty acids in obese Zucker rats at pre-treatment at a dose of 10 mg/kg/day; format: functional; summary of the method: as §3
# Rattus norvegicus [9] = experiment: Percentage change of non-HDL cholesterol levels in obese female Zucker rats after 2 weeks of pre-treatment at a dose of 100 mg/kg/day; format: functional
# Summary of the method: (§6)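 Female Zucker fatty rats [Crl:(Zuc)-faBR], 10–12 weeks old (400–500 g), acclimated 7 days and fed rodent chow. Dosed once daily by oral gavage in 20% EtOH/80% PEG-200 (v/v), at 0.25% of body weight, for 2 weeks. Blood taken after a 6-h fast: orbital plexus before dosing and at day 7, cardiac puncture at day 14. Serum lipoprotein cholesterol measured by Superose 6 gel filtration with on-line cholesterol detection. Values are % change from pretreatment, mean ± SEM.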
# Rattus norvegicus [10] = experiment: Amount of insulin in obese Zucker rats after 1 week of treatment at a dose of 100 mg/kg/day; format: functional; summary of the method: as §4
# Rattus norvegicus [11] = experiment: Percent increase in non-HDL-cholesterol in obese Zucker rats after 1 week of treatment at a dose of 0 mg/kg/day; format: functional; summary of the method: as §1
# Rattus norvegicus [12] = experiment: Amount of triglycerides in obese Zucker rats after 2 weeks of treatment at a dose of 30 mg/kg/day; format: functional; summary of the method: as §3
# Rattus norvegicus [13] = experiment: Percent increase in triglycerides in obese Zucker rats after 1 week of treatment at a dose of 0 mg/kg/day; format: functional; summary of the method: as §1
# Rattus norvegicus [14] = experiment: Amount of insulin in obese Zucker rats after 1 week of treatment at a dose of 10 mg/kg/day; format: functional; summary of the method: as §4
# [15] = Concentration required for inhibition of lipid synthesis in primary cultures of rat hepatocytes; format: functional, cell-based; conditions: Hepatocyte
# Summary of the method: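 Primary hepatocytes from male Sprague-Dawley rats (Seglen isolation), plated at 1.5×10^5 cells/cm² on collagen in serum-containing DMEM, switched to serum-free medium after 4 h, grown overnight to monolayers. Cells incubated 4 h with 0.25 μCi [1-14C]acetate/well (1 Ci/mol final) plus 0, 1, 3, 10, 30, 100 or 300 μM compound. Lipids extracted into scintillant and counted; IC50 taken from lipid synthesis rates.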
# Rattus norvegicus [16] = experiment: Amount of glucose in obese Zucker rats after 2 weeks of treatment at a dose of 10 mg/kg/day; format: functional; summary of the method: as §5
# Rattus norvegicus [17] = experiment: Percentage change of triglycerides in obese female Zucker rats after 1 week of pre-treatment at a dose of 100 mg/kg/day; format: functional; summary of the method: as §6
# Rattus norvegicus [18] = experiment: Amount of triglycerides in obese Zucker rats after 1 week of treatment at a dose of 30 mg/kg/day; format: functional; summary of the method: as §3
# Rattus norvegicus [19] = experiment: Percent decrease in triglycerides in obese Zucker rats after 2 weeks of treatment at a dose of 100 mg/kg/day; format: functional; parameters: scale not given: the % may be the effect or the level left; summary of the method: as §1
# Rattus norvegicus [20] = experiment: Amount of glucose in obese Zucker rats after 1 week of treatment at a dose of 100 mg/kg/day; format: functional; summary of the method: as §5
# Rattus norvegicus [21] = experiment: Amount of non-HDL-cholesterol in obese Zucker rats at pre-treatment at a dose of 3 mg/kg/day; format: functional
# Summary of the method: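 Female obese Zucker fatty rats [Crl:(Zuc)-faBR], 10–12 weeks old (400–500 g), on chow. Compound in 20% EtOH/80% PEG-200 (v/v) given by daily oral gavage. After a 6-h fast, serum was taken before dosing and at 7 days (orbital plexus), and at 14 days (cardiac puncture). Lipoprotein cholesterol came from Superose 6HR gel-filtration profiles × serum total cholesterol. Mean ± SEM.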
# Rattus norvegicus [22] = experiment: Amount of HDL-cholesterol in obese Zucker rats at pre-treatment at a dose of 100 mg/kg/day; format: functional; summary of the method: as §2
# Rattus norvegicus [23] = experiment: Amount of non-HDL-cholesterol in obese Zucker rats after 1 week of treatment at a dose of 10 mg/kg/day; format: functional; summary of the method: as §2
# Rattus norvegicus [24] = experiment: Amount of non-HDL-cholesterol in obese Zucker rats after 2 weeks of treatment at a dose of 0 mg/kg/day; format: functional; summary of the method: as §2
# Rattus norvegicus [25] = experiment: Amount of non-HDL-cholesterol in obese Zucker rats after 1 week of treatment at a dose of 100 mg/kg/day; format: functional; summary of the method: as §2
# Rattus norvegicus [26] = experiment: Percent decrease in nonesterified fatty acids in obese Zucker rats after 2 weeks of treatment at a dose of 100 mg/kg/day; format: functional; parameters: scale not given: the % may be the effect or the level left; summary of the method: as §1
# Rattus norvegicus [27] = experiment: Percent decrease in non-HDL-cholesterol in obese Zucker rats after 1 week of treatment at a dose of 30 mg/kg/day; format: functional; parameters: scale not given: the % may be the effect or the level left; summary of the method: as §1
Compound,Activity (Rattus norvegicus [1]),Activity (Rattus norvegicus [2]),Activity (Rattus norvegicus [3]),Activity (Rattus norvegicus [4]),Activity (Rattus norvegicus [5]),Activity (Rattus norvegicus [6]),Activity (Rattus norvegicus [8]),Change (Rattus norvegicus [9]),Activity (Rattus norvegicus [10]),Activity (Rattus norvegicus [12]),Activity (Rattus norvegicus [14]),IC50 [15],Change (Rattus norvegicus [17]),Activity (Rattus norvegicus [18]),Activity (Rattus norvegicus [19]),Activity (Rattus norvegicus [20]),Activity (Rattus norvegicus [21]),Activity (Rattus norvegicus [22]),Activity (Rattus norvegicus [23]),Activity (Rattus norvegicus [24]),further results
CC(C)(CO)CCCCC(=O)CCCCC(C)(C)CO,20%,46 mg/dL,781 mg/dL,8.4 ng/mL,15%,998 mg/dL,1.2 mg/dL,-10%,10.9 ng/mL,985 mg/dL,7.5 ng/mL,4 µM,-54%,726 mg/dL,-33%,120 mg/dL,24 mg/dL,45 mg/dL,21 mg/dL,30 mg/dL,Activity (Rattus norvegicus [7]): 112 mg/dL; Activity (Rattus norvegicus [11]): 44%; Activity (Rattus norvegicus [13]): 19%; Activity (Rattus norvegicus [16]): 110 mg/dL; Activity (Rattus norvegicus [25]): 23 mg/dL
CC(C)(CCCCC(=O)CCCCC(C)(C)C(=O)O)C(=O)O,–,37 mg/dL,857 mg/dL,10.6 ng/mL,–,1242 mg/dL,1.6 mg/dL,-41%,9 ng/mL,962 mg/dL,7.7 ng/mL,3 µM,-75%,826 mg/dL,-54%,113 mg/dL,32 mg/dL,38 mg/dL,26 mg/dL,29 mg/dL,Activity (Rattus norvegicus [7]): 115 mg/dL; Activity (Rattus norvegicus [26]): -45%; Activity (Rattus norvegicus [16]): 113 mg/dL; Activity (Rattus norvegicus [25]): 18 mg/dL; Activity (Rattus norvegicus [27]): -23%
CC(C)(CCCCCC(=O)CCCCCC(C)(C)C(=O)O)C(=O)O,40%,86 mg/dL,833 mg/dL,9.9 ng/mL,60%,982 mg/dL,1.2 mg/dL,-99%,6.4 ng/mL,475 mg/dL,10.5 ng/mL,3 µM,-93%,213 mg/dL,-92%,92 mg/dL,22 mg/dL,66 mg/dL,22 mg/dL,28 mg/dL,Activity (Rattus norvegicus [26]): -52%; Activity (Rattus norvegicus [11]): 45%; Activity (Rattus norvegicus [13]): 18%; Activity (Rattus norvegicus [27]): -48%
